Source: PubChem BioAssay
The list is not random: actives were taken first. Their share in the collection is about 5.8%.
Pf Dd2 growth = P. falciparum Dd2 growth inhibitors, primary screen, SYBR Green fluorescence, single dose replicates. AID 1159554, 2015. 72 h; active compounds read low. actives 2.3% (n = 94,000). activity change, % at 10 µM; in the data active = activity change below about -80%; inconclusive = no clear call, values can overlap the other calls
IDH1 R132H inh = inhibitors of IDH1 R132H reductase, primary screen, biochemical, plate reader, single point; Isocitrate dehydrogenase [NADP] cytoplasmic (Homo sapiens), O75874; diaphorase/resazurin fluorescence, 60 min; inhibition, % at 10 µM; actives 0.18% (n = 70,000); AID 624101, 2012; in the data active = inhibition above about 34%; inconclusive = no clear call, values can overlap the other calls; inactive = below about 11%;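 note: 0% = DMSO and 100% = no enzyme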
Target sequence (O75874 whole entry R132H): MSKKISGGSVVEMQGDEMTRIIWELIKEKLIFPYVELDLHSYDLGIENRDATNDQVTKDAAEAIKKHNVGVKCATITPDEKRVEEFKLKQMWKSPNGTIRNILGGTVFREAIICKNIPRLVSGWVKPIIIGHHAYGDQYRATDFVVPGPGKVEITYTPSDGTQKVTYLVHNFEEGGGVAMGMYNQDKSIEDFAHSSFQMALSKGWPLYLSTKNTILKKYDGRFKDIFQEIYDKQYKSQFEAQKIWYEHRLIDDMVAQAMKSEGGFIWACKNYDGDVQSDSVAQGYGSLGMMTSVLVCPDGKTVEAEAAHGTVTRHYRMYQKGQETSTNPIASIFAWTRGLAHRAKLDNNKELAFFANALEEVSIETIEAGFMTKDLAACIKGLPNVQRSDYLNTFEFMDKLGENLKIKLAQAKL
T cruzi growth-1 = T. cruzi intracellular proliferation inhibitors, primary screen, cell-based, beta-gal Tulahuen parasites, NIH3T3 host, luminescence | T. cruzi beta-gal in NIH3T3, GalScreen luminescence, 90 h | actives 5.9% (n = 77,000) | AID 624255, 2012 | inhibition, % at 8.34 µM;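 active = mean inhibition above about 93%, with at least 55% of replicates each passing it, limit read from the data, passing the limit was not always enough; inconclusive = only one of those two conditions holds; inactive = neither condition holds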
KDM4C inh = inhibitors of GASC-1 (KDM4C) histone demethylase, primary screen, biochemical, single concentration HTS; Lysine-specific demethylase 4C (Homo sapiens), Q9H3R0; GST-KDM4C 2-372, H3K9me3 peptide, LANCE TR-FRET; inhibition, % at 12.5 µM; actives 0.15% (n = 96,000); AID 720574, 2013;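 active = mean replicate inhibition above about 25%, with at least 55% of replicates also reaching it, limit read from the data, passing the limit was not always enough; inconclusive = only one of those two conditions met; inactive = neither condition met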
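Test system: N-terminal GST-fused human GASC-1 (KDM4C) fragment, residues 2-372; quantity: GASC-1 enzyme at 10 nM final in reaction; dosing: single dose; schedule: 30 min demethylation and 1 h detection at room temperature; signal: LANCE TR-FRET, excitation 340 nm, emissions 618 and 671 nm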
T cruzi growth-2 = T. cruzi intracellular proliferation inhibitors, confirmation, cell-based, NIH3T3 host, beta-gal parasite, luminescence, cherry-pick | shares compounds with T cruzi growth-1 | T. cruzi beta-gal in NIH3T3, GalScreen luminescence, 90 h | inhibition, % at 8.35 µM | actives 72% (n = 5,600);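 active = mean replicate inhibition above about 95% and at least 55% of replicates individually reaching it, limit read from the data; inconclusive = only one of the two criteria is met; inactive = neither criterion is met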
T cruzi growth-3 = inhibitors of intracellular T. cruzi replication, confirmation, NIH3T3 host cells, beta-gal parasites, cherry-pick, set 2; shares compounds with T cruzi growth-1; T. cruzi beta-gal in NIH3T3, GalScreen luminescence, 90 h; actives 21% (n = 5,600); inhibition, % at 2.09 µM;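 active = mean inhibition above about 95%, with at least 55% of replicates also reaching it, limit read from the data; inconclusive = meets just one of the two conditions; inactive = meets neither condition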;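 note: plate controls were neutral control median for no effect and positive control median for full effect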
NIH3T3 tox = cytotoxicity in mouse NIH/3T3 fibroblasts, confirmation, cytotoxicity control for T. cruzi proliferation inhibitor project, cell-based, cherry-pick, single point; shares compounds with T cruzi growth-1; NIH/3T3 viability, CellTiter-Glo ATP luminescence, 90 h; cytotoxicity (signal decrease), % at 8.35 µM; actives 14% (n = 5,600); AID 651742, 2012;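 active = mean signal decrease across replicates above about 35% based on untreated-well scatter, with enough replicates individually passing, limit read from the data; inconclusive = no rule stated though some were filed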;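 note: 0% = median of neutral control wells and 100% = median of positive control wells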
3T3 cytotox 2 = NIH/3T3 fibroblast cytotoxicity, confirmation, cytotoxicity control, cell-based, cherry-pick, single point, set 2; shares compounds with T cruzi growth-1; inhibition, % at 24.9 µM; actives 56% (n = 5,600); AID 651744, 2012; NIH/3T3 viability, CellTiter-Glo ATP luminescence, 90 h;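 active = mean loss of cell viability signal at or above a set limit, and enough replicates individually reaching it; inconclusive = meets only the mean limit or only the replicate share; inactive = meets neither condition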;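 note: 0% = median of neutral control wells and 100% = median of positive control wells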
An asterisk follows results filed as active; ? = inconclusive; · = not tested or not shown; ! = not confirmed by another sample.

SMILES	Pf Dd2 growth	IDH1 R132H inh	T cruzi growth-1	KDM4C inh	T cruzi growth-2	T cruzi growth-3	NIH3T3 tox	3T3 cytotox 2
Cc1noc(C)c1NC(=O)Nc1cccc2c1O[C@@H](CN(C)C(=O)Nc1ccccc1)[C@@H](C)CN([C@@H](C)CO)C2=O	9	2	5	0	·	·	·	·
CO[C@H](CN(C)S(=O)(=O)c1ccc(F)cc1)[C@H](C)CN([C@H](C)CO)S(=O)(=O)c1cccc(Cl)c1	-19	0	101*	-1	88	·	29	55*
OCCN(CCO)Cc1ccc(Cl)cc1	·	0	·	·	·	·	·	·
C[C@@H]1CCCCO[C@@H](CN(C)Cc2ccc(C(F)(F)F)cc2)[C@H](C)CN([C@@H](C)CO)C(=O)c2cc(NS(=O)(=O)c3cccs3)ccc2O1	-40	·	112*	0	103*	99*	?	106*
C[C@H]1CCCCO[C@H](CN(C)S(=O)(=O)c2cccs2)[C@@H](C)CN([C@@H](C)CO)C(=O)c2cc(NC(=O)Nc3ccc(C(F)(F)F)cc3)ccc2O1	-71	·	99*	-3	105*	109*	-22	-2
C[C@@H]1CCCCO[C@H](CN(C)S(=O)(=O)c2ccc(F)cc2)[C@H](C)CN([C@H](C)CO)C(=O)c2cc(NS(=O)(=O)c3ccc(Cl)cc3)ccc2O1	-57	1	100*	2	103*	110*	-7	-13
C[C@@H]1CN([C@@H](C)CO)C(=O)c2cc(NS(=O)(=O)c3cccs3)ccc2O[C@@H](C)CCCCO[C@@H]1CN(C)C(=O)Nc1ccc(F)cc1	-67	-4	·	-2	·	·	·	·
COc1ccc(NC(=O)Nc2ccc3c(c2)C(=O)N([C@@H](C)CO)C[C@@H](C)[C@@H](CN(C)S(=O)(=O)c2ccc(OC)cc2)OCCCC[C@H](C)O3)cc1	10	0	-48	0	·	·	·	·
COc1ccc(S(=O)(=O)N(C)C[C@H]2OCCCC[C@H](C)Oc3ccc(NS(=O)(=O)c4ccc(Cl)cc4)cc3C(=O)N([C@@H](C)CO)C[C@@H]2C)cc1	-52	·	·	-1	·	·	·	·
C[C@@H]1CN([C@@H](C)CO)C(=O)c2c(c3ccccc3n2C)-c2ccccc2CO[C@@H]1CN(C)C(=O)N[C@H](C)c1ccccc1	-22	0	36	-1	·	·	·	·
Cc1ccc2nc(-c3ccccn3)cc(C(=O)NCc3ccccn3)c2c1	·	-1	·	·	·	·	·	·
C[C@H](CO)N1C[C@H](C)[C@@H](CN(C)CC2CCCCC2)Oc2c(NS(=O)(=O)c3cn(C)cn3)cccc2C1=O	14	·	103*	13	51	16	11	8
C[C@@H]1CN([C@@H](C)CO)S(=O)(=O)c2ccc(-c3cccc(C#N)c3)cc2O[C@H]1CN(C)C(=O)c1ccccc1	-54	0	67	0	·	·	·	·
C[C@@H]1CCCCO[C@H](CN(C)Cc2ccc3c(c2)OCO3)[C@@H](C)CN([C@H](C)CO)C(=O)c2cc(NC(=O)Nc3ccc(C(F)(F)F)cc3)ccc2O1	-47	3	?	-1	94	113*	19	102*
N#C[C@H]1[C@@H](c2ccc(C3=CCCCC3)cc2)[C@H](CO)N1S(=O)(=O)c1ccccc1	-22	·	97*	-2	97*	86	41*	100*
N#C[C@@H]1[C@H](c2ccc(-c3cccc(F)c3)cc2)[C@H](CO)N1C(=O)NC1CCCC1	-77	·	97*	-1	109*	104*	17	27
O=C(CSc1ncn(-c2ccccc2)n1)Nc1ccc(Cl)cc1Cl	·	0	·	·	·	·	·	·
Cc1ccc(S(=O)(=O)Nc2ccc3c(c2)C(=O)N([C@@H](C)CO)C[C@@H](C)[C@@H](CN(C)C(=O)NC2CCCCC2)OCCCC[C@@H](C)O3)cc1	-11	0	101*	-1	99*	71	-21	31
COc1cc(S(=O)(=O)NCCc2ccccc2)c(OC)cc1Br	·	1	·	·	·	·	·	·
COc1cccc(NC(=O)N[C@H]2C=C[C@H](CC(=O)NCc3ccccn3)O[C@H]2CO)c1	23	·	·	0	·	·	·	·
COc1ccc(NC(=O)Nc2ccc3c(c2)C(=O)N([C@@H](C)CO)C[C@H](C)[C@@H](CN(C)C(=O)C2CCCCC2)OCCCC[C@@H](C)O3)cc1	?	0	95*	0	104*	5	0	-28
C[C@@H]1CN([C@H](C)CO)C(=O)c2c(c3ccccc3n2C)-c2ccccc2CO[C@@H]1CN(C)C	-21	-1	?	0	-16	-10	-18	1
C[C@@H]1CN([C@@H](C)CO)S(=O)(=O)c2ccc(-c3ccncc3)cc2O[C@H]1CN(C)C(=O)C1CCC1	-14	8	108*	2	103*	78	5	46*
